Laboratory results taken from ChEMBL document CHEMBL3797027, “Potent anti-proliferative actions of a non-diuretic glucosamine derivative of ethacrynic acid” (Bioorg Med Chem Lett, 2016).
pIC50: −log10 of the molar value. Active and inactive are the calls of the source. The calls are words filed in the database; no cut-off is given here.

What was measured:
[1] = tested on: Mus musculus; experiment: Toxicity in mouse assessed as induction of paralysis at 120 mg/kg/week for 2 weeks; type: organism-based; details: in vivo, 336 h
[2] = target: Glutathione S-transferase P (Homo sapiens) (UniProt P09211); experiment: Inhibition of GSTP1 in human HCT116 cells assessed as reduction in GST-pi activity pre-incubated for 3 hrs followed by chlorodinitrobenzene and reduced glutathione addition by photometric assay; details: HCT-116
[3] = target: Glutathione S-transferase P (Homo sapiens) (UniProt P09211); experiment: Inhibition of GSTP1 in human H1299 cells assessed as reduction in GST-pi activity pre-incubated for 3 hrs followed by chlorodinitrobenzene and reduced glutathione addition by photometric assay
[4] = Cytotoxic activity against human GBM10 cells assessed as inhibition of cell proliferation incubated for 72 hrs by MTT assay; type: functional, cell-based; details: GBM10, 72 h
In short: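 MTT cell survival assay. IC50 is the concentration that inhibits tumour cell proliferation by 50%, read from cell survival curves. Values are given as mean ± SD of three independent experiments.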

[5] = tested on: MDA-MB-231; experiment: Increase in PUMA protein expression in p53 mutant expressing human MDA-MB-231 cells at 10 to 40 uM by Western blot method; type: functional, cell-based
In short: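 H1299 (p53-null), HCT116 (p53 wild type) and MDA-MB-231 (p53 mutant) cells were treated, then lysates were immunoblotted for p53, p21, PUMA and PARP. β-Actin served as loading control.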

Sequence of Glutathione S-transferase P (Homo sapiens) (P09211 2-210 limits assumed): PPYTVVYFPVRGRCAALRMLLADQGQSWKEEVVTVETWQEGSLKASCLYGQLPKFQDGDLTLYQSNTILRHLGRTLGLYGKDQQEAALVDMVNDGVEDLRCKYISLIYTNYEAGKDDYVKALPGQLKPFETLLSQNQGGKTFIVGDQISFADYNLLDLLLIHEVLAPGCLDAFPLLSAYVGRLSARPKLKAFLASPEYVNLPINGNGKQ

Activity [2]: Dose-dependent effect | Activity [3]: Dose-dependent effect
Structure (SMILES): C=C(CC)C(=O)c1ccc(OCC(=O)N[C@@H]2[C@@H](O)[C@H](O)[C@@H](CO)O[C@H]2O)c(Cl)c1Cl
Activity [1]: Non-toxic | pIC50 [4]: 4.82 | Activity [5]: Active
